Most compounds without a hit are left out; they make up all but 1.5% or so of the library.
CCR6 antagonist = CCR6 (human) receptor antagonism. inhibition, % at 20 µM. 340,000 compounds, 0.49% hits. CHO-K1 CCR6 PathHunter beta-arrestin, luminescence, CCL20-stimulated;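 active = compounds whose inhibition of the agonist-driven luminescence signal at 20 µM reaches about 50%, limit read from the data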;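 also: cells stimulated with CCL20 at 14 nM final; plate controls were DMSO with CCL20 for no effect and DMSO without agonist for full effect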
APJ agonist = APJ receptor agonism; activation, % at 20 µM; 330,000 compounds, 0.11% hits; CHO-K1 APJ PathHunter beta-arrestin, luminescence; 0% DMSO wells, 100% apelin;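 active = activation more than six SD over the plate average, tested at 20 µM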;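 also: 0% = DMSO alone and 100% = apelin-13 at 10 nM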
Target sequence (P35414 whole entry, looked up): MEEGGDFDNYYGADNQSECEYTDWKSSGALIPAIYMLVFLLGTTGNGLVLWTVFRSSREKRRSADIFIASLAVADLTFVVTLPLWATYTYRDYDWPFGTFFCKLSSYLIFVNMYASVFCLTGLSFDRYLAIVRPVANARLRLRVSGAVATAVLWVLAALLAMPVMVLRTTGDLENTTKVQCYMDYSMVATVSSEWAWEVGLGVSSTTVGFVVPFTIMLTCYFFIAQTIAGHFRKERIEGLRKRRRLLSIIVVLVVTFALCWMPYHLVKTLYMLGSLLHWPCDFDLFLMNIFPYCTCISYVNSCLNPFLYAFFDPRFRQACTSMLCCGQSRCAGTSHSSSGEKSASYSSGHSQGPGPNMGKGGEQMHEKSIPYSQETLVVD
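Test system: CHO-K1 APJ beta-arrestin complementation cell line | Compound: Single test compound dose, 20 µM final, 1% DMSO | Incubation: Compound 90 min 25 °C, reagent 1 h | Measured by: beta-gal luminescence | Read-out basis: APJ–arrestin association signal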
EBI2 block = EBI2 (human) antagonism; P32249; EBI2 beta-arrestin recruitment, luminescence, 7a,25-OHC stimulated; inhibition, % at 5 µM; 360,000 compounds, 0.81% hits; AID 651636; in the data active = inhibition above about 38%;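 also: enzyme fragment complementation signal reports receptor beta-arrestin coupling in cells; 0% = agonist plus DMSO wells and 100% = wells without agonist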
APJ antag = blocks the human apelin receptor APJ | CHO-K1 APJ beta-arrestin complementation, luminescence | 330,000 compounds, 0.32% hits | P35414 | inhibition, % at 20 µM;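 active = inhibition above about 40% at 20 µM, limit read from the data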;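 also: cells challenged with 10 nM apelin-13 agonist together with compound; plate controls were apelin-13 plus DMSO wells for no effect and DMSO wells lacking apelin-13 for full effect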
CXCR6 inh = inhibitors of human CXCR6 receptor; O00574; CHO-K1 PathHunter CXCR6 beta-arrestin, luminescence; inhibition, % at 20 µM; 360,000 compounds, 0.36% hits; AID 602244; in the data active = inhibition above about 34%, passing the limit was not always enough;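 also: antagonist mode with CXCL16 agonist at 10 nM final; 0% = 10 nM CXCL16 with DMSO and 100% = unstimulated wells without agonist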
EBI2 conf = confirmation of human EBI2 receptor antagonists; shares compounds with EBI2 block; EBI2 beta-arrestin luminescence, 7a,25-OHC antagonism; inhibition, % at 5 µM; 2,400 compounds, 29% hits; AID 651997;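 active = inhibition of at least 50%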
EBI2 agonist = EBI2 agonism counter-screen | shares compounds with EBI2 block | EBI2-expressing cells, agonist mode, luminescence, 60 min; 0% vehicle, 100% 7α,25-dihydroxycholesterol control | activation, % at 5 µM | 2,400 tested, under 10 active;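 active = activation of at least 50%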
bGal counter = counter-screen for EBI2 antagonists: E. coli beta-galactosidase inhibition; inhibition, % at 5 µM; shares compounds with EBI2 block; 2,400 compounds, 1% hits; purified beta-galactosidase, luminescent Galacton Star, 15 min; AID 652176;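 active = replicate-average signal at least 3 plate SD below neutral wells, shown as high inhibition, flagging enzyme-inhibiting false positives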;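 also: 0% = DMSO wells with enzyme and 100% = wells lacking enzyme; higher means stronger loss of beta-gal luminescence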
* hit, by the source's call; x = no result shown.

SMILES	CCR6 antagonist	APJ agonist	EBI2 block	APJ antag	CXCR6 inh	EBI2 conf	EBI2 agonist	bGal counter
COc1ccc(-c2nc(C)ncc2-c2ccc(Cl)cc2)c(O)c1	12	-3	54*	16	6	26	-1	-6
CC(C)CCSc1cc(NCCO)c([N+](=O)[O-])c2nonc12	23	0	14	14	15	x	x	x
COCCCN1C(=O)c2ccc(C(=O)Nc3ccc(OC)cc3)cc2C1=O	9	-3	58*	7	-3	49	2	1
COc1ccc(/C=C/C(=O)N2CCOCC2)cc1OC	4	-2	-3	12	3	x	x	x
Nc1c(-c2ccc(C(F)(F)F)cc2)nc2ncccn12	x	x	3	x	x	x	x	x
CCOc1ccc(N2CC(C(=O)Nc3ccc(S(=O)(=O)NCC4CCCO4)cc3)CC2=O)cc1 (stereo not given)	-1	0	51*	4	-13	27	1	7
COC(=O)c1ccc2nc(-c3ccccc3)c(Cc3ccccc3OC)n2c1	x	x	11	x	14	x	x	x
CC(=O)N1N=C(c2ccccc2)CC1c1cn(Cc2ccccc2)c2ccccc12 (stereo not given)	18	-1	49*	-2	8	29	-1	-1
CC1=NN(c2ccc(Cl)cc2)C(=O)C1C(c1ccccc1O)c1c(C)[nH]n(-c2ccc(Cl)cc2)c1=O (stereo not given)	-3	0	65*	3	25	35	1	-7
O=C(/C=C/c1ccc([N+](=O)[O-])cc1)N1CCN(S(=O)(=O)c2ccccc2)CC1	-8	4	90*	-6	-12	61*	-1	-13
CCc1ccc(NC(=O)N2CCC(c3ccccc3)C2)cc1 (stereo not given)	17	-6	83*	-2	0	63*	0	6
CC1(C)c2[nH]c3ccccc3c2C[C@@H]2C(=O)N(c3cc(F)ccc3F)C(=O)N21	7	1	11	-67	0	x	x	x
CCCCc1ccc(S(=O)(=O)NC(=O)C2(C)CCN2C(=O)CC2CC2)cc1 (stereo not given)	x	x	-16	x	-5	x	x	x
Cc1ccc(N2CCN(C(C(=O)Nc3c(C)cccc3C)c3cc4ccccc4o3)CC2)cc1 (stereo not given)	x	x	19	x	x	x	x	x
O=C(c1cccs1)N1C[C@@H](n2cc(C3CC3)nn2)[C@H](O)C[C@@H]1c1ccc(Cl)cc1	x	x	-4	x	-1	x	x	x
COc1ccc([C@H]2CN(c3ccc(OC)cc3)C(=O)[C@@H]2CC(=O)Nc2ccccc2)cc1	x	x	46*	x	14	53*	-1	-14
CCN1CCN(C(=O)/C=C/c2ccc([N+](=O)[O-])cc2)CC1	-6	1	74*	-15	-10	38	2	4
CC(C)c1ccc2oc(-c3ccc(N)cc3)nc2c1	-7	-2	52*	-14	-11	57*	0	-1
COc1ccccc1OCCNC(=O)C(c1ccccc1)c1ccccc1	-3	0	8	17	5	x	x	x
CCOC(=O)[C@H]1[C@H]2COc3ccc(C)cc3[C@@H]2N2C(=O)[C@@H](CO)NC(=O)[C@@]12C	8	-3	-14	-8	-2	x	x	x
Cn1ccnc1C(=O)c1cc(SCC(=O)NCc2ccccc2)nc2ccccc12	4	-3	44*	-14	-6	-7	1	3
COCCOC(=O)c1c(NC(=O)CN2c3ccccc3CC2C)sc(C(N)=O)c1C (stereo not given)	10	-1	65*	4	-1	31	-1	3
COc1ccc(C(=O)NC(=S)Nc2ccc(N3CCN(C(C)=O)CC3)cc2)cc1[N+](=O)[O-]	44	-3	6	13	30	x	x	x
CCOC(=O)c1ccccc1NC(=O)CSc1nnc(Cc2cccn2C)n1-c1ccc(C)cc1	16	-2	54*	3	-5	29	-1	-10
COc1ccc(NC(=S)NC(NC(=O)c2cccc3ccccc23)C(Cl)(Cl)Cl)c([N+](=O)[O-])c1 (stereo not given)	41	-7	13	10	26	x	x	x
SMILES	CCR6 antagonist	APJ agonist	EBI2 block	APJ antag	CXCR6 inh	EBI2 conf	EBI2 agonist	bGal counter
COc1ccc(NC(=O)c2ccc(CN3CCN(c4ccccc4)CC3)cc2)cc1	-12	-1	61*	8	5	23	2	8
O=C(c1cc(=O)c2cc(Cl)ccc2o1)N1CCN(Cc2ccccc2)CC1	-2	-4	93*	11	7	92*	0	4
O=C(c1ccc(-n2cccn2)cc1)N1CCN(c2ncccc2C(F)(F)F)CC1	16	0	87*	-2	-3	80*	0	7
O=C1CC(Nc2ccc3ccccc3c2)C(=O)N1Cc1ccccc1 (stereo not given)	1	2	63*	-12	-7	24	0	5
O=C1Nc2ccc(Br)cc2/C1=C/C1CC=CCC1 (stereo not given)	4	0	7	20	5	x	x	x
Cc1ccccc1S(=O)(=O)NC(=O)C1(C)CCN1C(=O)CCc1ccc(Cl)cc1Cl (stereo not given)	x	x	-6	x	2	x	x	x
O=C(COC(=O)C1CC(O)CN1S(=O)(=O)c1ccc(Cl)cc1)c1ccccc1 (stereo not given)	1	-3	-2	-7	0	x	x	x
COC(=O)[C@@]1(Cc2ccc(F)cc2)[C@H]2c3cc(C(=O)N4CCCC4)n(CCc4c[nH]c5ccccc45)c3C[C@H]2CN1C(=O)c1ccccc1	x	x	53*	x	11	24	0	-8
CC(=O)NC(C)(c1ccccc1)c1nc(-c2cnc3ccccc3c2)cs1 (stereo not given)	x	x	5	x	-2	x	x	x
O=C(CCCc1nc2ccccc2s1)NC(c1ccccc1)c1ccccc1	-8	-5	77*	13	-2	38	-1	-12
COCCOC(=O)c1c(NC(=O)CN2CCCc3ccccc32)sc(C(N)=O)c1C	-2	-3	76*	3	-5	49	1	-1
CCCCn1nnnc1C(c1cc2ccccc2o1)N1CCN(C/C=C/c2ccccc2)CC1 (stereo not given)	x	x	62*	x	0	34	0	6
O=C(Cn1nnc(-c2ccccc2)n1)N/N=C/c1cc([N+](=O)[O-])ccc1O	27	-6	55*	24	10	41	1	6
CN1C2C=CC(=O)C1C1C(=O)N(c3ccccc3)C(=O)C12 (stereo not given)	x	x	-17	x	15	x	x	x
CCNC(=S)N=Nc1c(O)[nH]c2ccc([N+](=O)[O-])cc12	42	-5	10	38	21	x	x	x
